# This excerpt belongs to a sample that is enriched for hits.
# T cruzi growth-1 – T. cruzi proliferation inhibition; inhibition, % at 8.34 µM; T. cruzi beta-gal in NIH3T3, GalScreen luminescence, 90 h; 77,000 compounds, 5.9% hits;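 active = mean inhibition above about 93%, with at least 55% of replicates each passing it, limit read from the data, passing the limit was not always enough; inconclusive = only one of those two conditions holds; inactive = neither condition holds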
# GASC1 inh – blocks human GASC-1 (KDM4C) demethylase activity; Q9H3R0; GST-KDM4C 2-372, H3K9me3 peptide, LANCE TR-FRET; inhibition, % at 12.5 µM; 96,000 compounds, 0.15% hits; AID 720574;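 active = mean replicate inhibition above about 25%, with at least 55% of replicates also reaching it, limit read from the data, passing the limit was not always enough; inconclusive = only one of those two conditions met; inactive = neither condition met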
# Target sequence (Q9H3R0 2-372 limits assumed): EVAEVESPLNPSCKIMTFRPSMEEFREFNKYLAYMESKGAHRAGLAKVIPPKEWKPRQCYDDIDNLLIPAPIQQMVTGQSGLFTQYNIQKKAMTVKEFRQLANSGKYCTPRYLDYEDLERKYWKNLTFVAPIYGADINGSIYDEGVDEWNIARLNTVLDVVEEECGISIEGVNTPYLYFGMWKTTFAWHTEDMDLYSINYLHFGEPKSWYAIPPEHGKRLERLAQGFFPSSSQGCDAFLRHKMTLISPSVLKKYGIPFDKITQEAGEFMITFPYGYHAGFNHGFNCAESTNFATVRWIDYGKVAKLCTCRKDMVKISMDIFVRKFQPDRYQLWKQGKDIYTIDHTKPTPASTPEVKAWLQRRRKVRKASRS
#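 Assay system: GST-GASC-1 enzyme fragment 2-372 | Amount: 10 nM enzyme | Medium: HEPES buffer, pH 7.5, plus ascorbate | Reagent: H3K9me3 peptide substrate, Fe(II), 2-oxoglutarate | Doses: Single-point compound screen | Incubation: 30 min demethylation and 1 h detection at room temperature | Measured by: LANCE TR-FRET, excitation 340 nm, emissions 618 and 671 nm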
# IDH1 R132H inh – inhibitors of human IDH1 R132H; inhibition, % at 10 µM; 70,000 compounds, 0.18% hits; O75874; IDH1 R132H reductase, diaphorase/resazurin fluorescence, 60 min; in the data active = inhibition above about 34%; inconclusive = no clear call, values can overlap the other calls; inactive = below about 11%;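 note: 0% = DMSO and 100% = no enzyme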
# T cruzi growth-2 – inhibitors of T. cruzi proliferation. shares compounds with T cruzi growth-1. T. cruzi beta-gal in NIH3T3, GalScreen luminescence, 90 h. inhibition, % at 8.35 µM. 5,600 compounds, 72% hits. AID 651739;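 active = mean replicate inhibition above about 95% and at least 55% of replicates individually reaching it, limit read from the data; inconclusive = only one of the two criteria is met; inactive = neither criterion is met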
# T cruzi growth-3 – inhibitors of T. cruzi proliferation. shares compounds with T cruzi growth-1. T. cruzi beta-gal in NIH3T3, GalScreen luminescence, 90 h. inhibition, % at 2.09 µM. 5,600 compounds, 21% hits. AID 651740;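 active = mean inhibition above about 95%, with at least 55% of replicates also reaching it, limit read from the data; inconclusive = meets just one of the two conditions; inactive = meets neither condition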;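 note: plate controls were neutral control median for no effect and positive control median for full effect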
# 3T3 cytotox – NIH/3T3 (mouse) viability loss; shares compounds with T cruzi growth-1; AID 651742; NIH/3T3 viability, CellTiter-Glo ATP luminescence, 90 h; 5,600 compounds, 14% hits; cytotoxicity (signal decrease), % at 8.35 µM;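 active = mean signal decrease across replicates above about 35% based on untreated-well scatter, with enough replicates individually passing, limit read from the data; inconclusive = no rule stated though some were filed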;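 note: 0% = median of neutral control wells and 100% = median of positive control wells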
# NIH3T3 tox 2 – NIH/3T3 (mouse) viability loss. shares compounds with T cruzi growth-1. NIH/3T3 viability, CellTiter-Glo ATP luminescence, 90 h. inhibition, % at 24.9 µM. 5,600 compounds, 56% hits. AID 651744;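 active = mean loss of cell viability signal at or above a set limit, and enough replicates individually reaching it; inconclusive = meets only the mean limit or only the replicate share; inactive = meets neither condition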;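 note: 0% = median of neutral control wells and 100% = median of positive control wells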
# * hit, by the source's call; u = inconclusive; x = not tested or not shown.
SMILES,T cruzi growth-1,GASC1 inh,IDH1 R132H inh,T cruzi growth-2,T cruzi growth-3,3T3 cytotox,NIH3T3 tox 2
N#Cc1cccc(-c2ccc([C@@H]3[C@@H](CO)N4CCCCN(C(=O)Nc5ccc(F)cc5)C[C@H]34)cc2)c1,93,1,x,x,x,x,x
OC[C@H]1[C@@H](c2ccc(-c3cccc(F)c3)cc2)[C@@H]2CN(Cc3cncnc3)CCCCN12,59,-2,x,x,x,x,x
C/C=C/c1ccc2c(c1)O[C@H](CN(C)C(=O)c1ccc3c(c1)OCO3)[C@@H](C)CN([C@@H](C)CO)S2(=O)=O,50,-2,0,x,x,x,x
Cc1c(Br)c([N+](=O)[O-])nn1CC(=O)Nc1sc2c(c1C#N)CCC2,x,x,0,x,x,x,x
C[C@H](CO)N1C[C@H](C)[C@H](CN(C)C(=O)NC2CCCC2)Oc2cc(C#Cc3ccc(F)cc3)ccc2S1(=O)=O,104*,2,x,95*,116*,-5,61*
COc1cccc(NC(=O)N(C)C[C@@H]2Oc3cc(C#CC4(O)CCCC4)ccc3S(=O)(=O)N([C@@H](C)CO)C[C@H]2C)c1,x,1,x,x,x,x,x
Cn1c(SCC(=O)Nc2ccccc2C(F)(F)F)nnc1-c1cccc(N)c1,x,x,0,x,x,x,x
C[C@H](CO)N1C[C@H](C)[C@H](CN(C)S(C)(=O)=O)Oc2ncc(C#CC3CCCCC3)cc2C1=O,86,-2,-2,x,x,x,x
C[C@H](O)C#Cc1ccc2c(c1)O[C@H](CN(C)Cc1ccncc1)[C@H](C)CN([C@H](C)CO)S2(=O)=O,61,-1,x,x,x,x,x
Cc1ccc(S(=O)(=O)Nc2ccc3c(c2)C(=O)N(C)[C@@H]2CC[C@H](CC(=O)O)O[C@H]2CO3)cc1,-2,6,x,x,x,x,x
COc1ccc(NC(=O)Cc2nc(-c3ccc([N+](=O)[O-])cc3)cs2)cc1,x,x,0,x,x,x,x
COc1cccc(CN(C)C[C@H]2OCc3ccccc3-c3ccccc3C(=O)N([C@@H](C)CO)C[C@H]2C)c1,u,-1,-2,87,11,6,-10
C/C=C/c1ccc([C@@H]2[C@@H](CN(CC)C(=O)CC)N(C(=O)C3CCC3)[C@H]2CO)cc1,-23,0,x,x,x,x,x
Cc1ccc(-c2cc(C)nc(SCC(=O)Nc3ccc(C)c(C)c3)n2)cc1,x,x,-1,x,x,x,x
C[C@@H]1CN([C@H](C)CO)C(=O)c2cc(NS(=O)(=O)c3ccc(Cl)cc3)ccc2O[C@@H]1CN(C)Cc1ccc(C(=O)Nc2ccccc2N)cc1,u,8,0,76,55,-6,46*
C=CCn1c(SCc2csc(C)n2)nc2sc(C)c(C)c2c1=O,x,x,0,x,x,x,x
C[C@H](CO)N1C[C@H](C)[C@H](CN(C)C(=O)C2CCCCC2)OCCCC[C@H](C)Oc2ccc(NC(=O)Nc3cccc4ccccc34)cc2C1=O,121*,14,1,105*,54,-17,-9
O=C(CSc1nnc(-c2cccc(Br)c2)n1-c1ccccc1)c1ccc(F)cc1,x,x,0,x,x,x,x
COc1ccccc1C#Cc1ccc([C@@H]2[C@H]3CN(C(=O)C4CC4)CCCCN3[C@H]2CO)cc1,103*,x,x,109*,50,u,102*
COc1ccc(C(=O)NCCCSc2nc(C(C)(C)C)cc(C(F)(F)F)n2)cc1,x,x,0,x,x,x,x
CCn1c2ccccc2n2c(SC(C)C(=O)O)nnc12 (stereo unspecified),x,x,5,x,x,x,x
CCc1csc(N2[C@H](C#N)[C@@H](c3ccc(-c4cccc(F)c4)cc3)[C@@H]2CO)n1,98*,-1,x,111*,81,21,96*
C[C@H]1CN([C@@H](C)CO)C(=O)c2cccc(NC(=O)c3ccncc3)c2O[C@@H]1CN(C)Cc1ccc(Cl)c(Cl)c1,94,0,0,x,x,x,x
COc1cc(NC(=O)COc2ccc3ccccc3c2Br)c(OC)cc1Cl,x,x,0,x,x,x,x
C[C@@H]1CN([C@@H](C)CO)C(=O)c2cc(NS(=O)(=O)c3ccc(F)cc3)ccc2O[C@@H](C)CCCCO[C@H]1CN(C)C(=O)Nc1cccc2ccccc12,100*,5,7,108*,33,-21,-16
SMILES,T cruzi growth-1,GASC1 inh,IDH1 R132H inh,T cruzi growth-2,T cruzi growth-3,3T3 cytotox,NIH3T3 tox 2
O=C(c1cccc(F)c1)N1CC[C@@H]2[C@H]1c1cc(-c3ccccc3F)ccc1N[C@@H]2CO,90,-1,x,x,x,x,x
CC(=O)c1cccc(N(CC(=O)Nc2ccc(C)cc2)S(C)(=O)=O)c1,x,x,0,x,x,x,x
CCCC#Cc1cnc2c(c1)C(=O)N([C@@H](C)CO)C[C@@H](C)[C@H](CN(C)C(=O)Nc1ccccc1F)O2,u,-2,x,115*,89,-5,39*
O=C(COc1ccc(I)cc1)NCc1ccco1,x,x,1,x,x,x,x
COc1cccc(NC(=O)N(C)C[C@H]2Oc3cc(C#Cc4ccc(F)cc4)ccc3S(=O)(=O)N([C@@H](C)CO)C[C@@H]2C)c1,u,-4,x,99*,108*,8,52*
COCC#Cc1ccc2c(c1)O[C@H](CN(C)Cc1cccnc1)[C@@H](C)CN([C@@H](C)CO)S2(=O)=O,105*,0,7,97*,89,33,64*
O=C(C[C@@H]1C[C@@H]2c3cc(NC(=O)Nc4ccc(C(F)(F)F)cc4)ccc3O[C@@H]2[C@H](CO)O1)NCc1cc(F)ccc1F,37,-1,0,x,x,x,x
O=C(C1CCC1)N1CCCCN2[C@H](C1)[C@@H](c1ccc(C#CC3(O)CCCC3)cc1)[C@@H]2CO,69,2,x,x,x,x,x
O=C(CN1CCOCC1)N1CCCCN2[C@H](CO)[C@@H](c3ccc(/C=C/c4ccccc4)cc3)[C@H]2C1,10,-1,x,x,x,x,x
CN1c2ccc(-c3cccc(C#N)c3)cc2[C@@H]2[C@@H](CCN2S(=O)(=O)c2ccccc2)[C@@H]1CO,116*,-4,x,99*,85,51*,14
O=C(Nc1ccccc1)N1CCCCN2[C@H](CO)[C@H](c3ccc(C#Cc4ccccc4)cc3)[C@@H]2C1,60,0,x,x,x,x,x
CN1c2ccc(Br)cc2[C@@H]2[C@@H](CCN2S(=O)(=O)c2cccc(F)c2)[C@H]1CO,u,0,x,106*,28,15,35*

# Screening data from PubChem.
